The record followed here is ChEMBL document CHEMBL4715704, “Design, synthesis and biological evaluation of novel L-ascorbic acid-conjugated pentacyclic triterpene derivatives as potential influenza virus entry inhibitors” (Eur J Med Chem, 2016).

The nature of data set [1]: Cytotoxicity against MDCK cells after 40 hrs incubation by CellTiter-Glo assay. Type of data set: cell-based, Canis lupus familiaris. The conditions noted are these: dog. Put shortly:
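Uninfected MDCK cells were grown overnight in 96-well plates in 1% FBS medium. They were exposed to increasing compound concentrations for 40 h, and viability was read by CellTiter-Glo luminescence.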
(In general: ATP-based viability assays read luminescence as a measure of living cells.)

Data set [2] relates to Influenza A virus. As to the kind of experiment: Antiviral activity against Influenza A virus A/WSN/33(H1N1) infected in MDCK cells assessed as s reduction in cytopathic effect after 40 hrs incubation by CellTiter-Glo assay relative to control. Type of data set: functional, A/WSN/1933(H1N1). Put shortly:
(§1)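 MDCK cells seeded in 96-well plates and grown overnight, then infected with A/WSN/33 (H1N1) at MOI 0.1. Cells were kept in DMEM with 1% FBS, test compound, 2 µg/mL TPCK-trypsin and 1% DMSO final. After 40 h, cell viability was read by CellTiter-Glo luminescence to measure CPE reduction.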
(Protection from cytopathic effect is a common read-out in antiviral testing.)

Data set [3] concerns Influenza A virus. As to the kind of experiment: Antiviral activity against Influenza A virus A/WSN/33(H1N1) infected in MDCK cells assessed as s reduction in cytopathic effect after 40 hrs incubation by CellTiter-Glo assay. Type of data set: functional, organism-based. As to conditions: A/WSN/1933(H1N1). Put shortly: as §1
Data set [4] in a line: Binding affinity to recombinant influenza A virus A hemagglutinin by SPR assay. In outline: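 SPR used HA immobilized to about 16,000 RU. Compounds were injected as analytes at various concentrations in PBS-P running buffer (10 mM phosphate, 2.7 mM KCl, 137 mM NaCl, 0.05% P20, pH 4.5). Flow was 30 µL/min, with 60 s contact and 60 s dissociation, giving KD.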
The test system of data set [5] is Influenza A virus. As to the kind of experiment: Antiviral activity against Influenza A virus A/WSN/33(H1N1)) infected in MDCK cells assessed as inhibition of virus infection at early stage after 2 hrs post infection by time of addition assay. The data set is classed as functional, organism-based. The conditions noted are these: A/WSN/1933(H1N1). Put shortly:
(§2)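 Cells were seeded in 6-well plates at 5 × 10^5 per well 24 h before infection and kept at 37 °C, 5% CO2. They were infected with WSN at MOI 1. Compound was present during 0-10, 0-2, 2-5, 5-8 or 8-10 h post infection. Lysates were Western-blotted for viral NP, with GAPDH probed and DMSO as control.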

A further data set has as its system Red blood cell. As to the kind of experiment: Inhibition of hemagglutinin in Influenza A virus A/WSN/33(H1N1)) assessed as reduction in virus-induced agglutination of chicken red blood cells pretreated for 1 hr followed by further incubated for 1 hr. Type of data set: cell-based. As to conditions: Influenza A virus (A/WSN/1933(H1N1)). In outline: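 Haemagglutination inhibition: compound was 3-fold serially diluted in saline and mixed with an equal volume of WSN virus (2 HA units) in V-bottom wells. Freshly prepared chicken RBC (1% v/v in saline) were added and incubated at room temperature. cRBC aggregation was scored visually, with anti-HA antibody as comparator.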

Data set [6] has as its system Influenza A virus. Description: Antiviral activity against Influenza A virus A/WSN/33(H1N1)) infected in MDCK cells assessed as suppression of viral genome replication after 8 to 10 hrs post infection by time of addition assay. The data set is classed as functional, organism-based. The conditions noted are these: A/WSN/1933(H1N1), time 8-10 hrs. Put shortly:
as §2

The test system of data set [7] is Influenza A virus. Description: Antiviral activity against Influenza A virus A/WSN/33(H1N1)) infected in MDCK cells assessed as suppression of viral genome translation after 8 to 10 hrs post infection by time of addition assay. As to conditions: A/WSN/1933(H1N1), time 8-10 hrs. The data set is classed as functional, organism-based. Put shortly:
as §2

Data set [8] relates to Influenza A virus. Description: Antiviral activity against Influenza A virus A/WSN/33(H1N1)) infected in MDCK cells assessed as suppression of virion assembly and release after 8 to 10 hrs post infection by time of addition assay. As to conditions: A/WSN/1933(H1N1), time 8-10 hrs. The data set is classed as functional, organism-based. In outline:
as §2

Data set [9] deals with Influenza A virus. Description: Antiviral activity against Influenza A virus A/WSN/33(H1N1)) infected in MDCK cells assessed as inhibition rate at 50 uM by co-treatment assay. Type of data set: functional, A/WSN/1933(H1N1). Details: scale not given: the % may be the effect or the level left.
For data set [10], the system named is Influenza A virus. As to the kind of experiment: Antiviral activity against Influenza A virus A/WSN/33(H1N1)) infected in MDCK cells assessed as inhibition rate by pretreated virus at 50 uM. Type of data set: functional, A/WSN/1933(H1N1). Details: scale not given: the % may be the effect or the level left.

Active and inactive are the calls of the source. The rule behind the calls is not given here.

As a reminder, the CC50 is the concentration giving 50% cytotoxicity. `C=C(C)[C@@H]1CC[C@@]2(C(=O)NCc3cn(C[C@H](O)[C@H]4OC(=O)C(OC)=C4OC)nn3)[C@H]1[C@H]1CC[C@@H]3[C@@]4(C)CC[C@H](O)C(C)(C)[C@@H]4CC[C@@]3(C)[C@]1(C)C[C@H]2O`: the CC50 at 40 h in data set [1] was 43.9 µM.
By EC50 is commonly meant the concentration that produces a half-maximal response. For the compound `CC1(C)CC[C@]2(C(=O)NCc3cn(C[C@H](O)[C@H]4OC(=O)C(OCc5ccccc5)=C4OCc4ccccc4)nn3)CC[C@]3(C)C(=CC[C@@H]4[C@@]5(C)CC[C@H](O)C(C)(C)[C@@H]5CC[C@]43C)[C@@H]2C1`, the “inhibition (INH)” value in the data set with Influenza A virus [2] was 91.3%. For the same compound, the EC50 in the data set on Influenza A virus [3] came out at 19.2 µM. In data set [1], the CC50 at 40 h was above 200 µM.
For the compound `COC1=C(OC)[C@@H]([C@@H](O)Cn2cc(CNC(=O)[C@]34CCC(C)(C)C[C@H]3C3=CC[C@@H]5[C@@]6(C)CC[C@H](O)C(C)(C)[C@@H]6CC[C@@]5(C)[C@]3(C)C[C@H]4O)nn2)OC1=O`, half-maximal cytotoxicity in data set [1] (CC50 at 40 h) was put at 5.6 µM.
The same measure, in the same setting: the value for `COC1=C(OC)[C@@H]([C@@H](O)Cn2cc(CNC(=O)[C@]34CC[C@@H](C)[C@H](C)[C@H]3C3=CC[C@@H]5[C@@]6(C)CC[C@H](O)C(C)(C)[C@@H]6CC[C@@]5(C)[C@]3(C)C[C@H]4O)nn2)OC1=O` was 52.5 µM; that for `CC1(C)CC[C@]2(C(=O)NCc3cn(C[C@H](O)[C@H]4OC(=O)C(O)=C4O)nn3)CC[C@]3(C)C(=CC[C@@H]4[C@@]5(C)CC[C@H](O)C(C)(C)[C@@H]5CC[C@]43C)[C@@H]2C1` was 46.8 µM.
In turn, `COC1=C(OC)[C@@H]([C@@H](O)Cn2cc(CNC(=O)[C@]34CCC(C)(C)C[C@H]3C3=CC[C@@H]5[C@@]6(C)CC[C@H](O)C(C)(C)[C@@H]6CC[C@@]5(C)[C@]3(C)CC4)nn2)OC1=O` came in with a CC50 at 40 h in [1] of 19.6 µM.
As to `C=C(C)[C@@H]1CC[C@]2(C(=O)NC[C@H](O)[C@H]3OC(=O)C(OCc4ccccc4)=C3OCc3ccccc3)CC[C@]3(C)[C@H](CC[C@@H]4[C@@]5(C)CC[C@H](O)C(C)(C)[C@@H]5CC[C@]43C)[C@@H]12`, in the data set with Influenza A virus [2], the “inhibition (INH)” value was found to be 89.6%. Further, in the data set on Influenza A virus [3], the EC50 stood at 23.7 µM. The CC50 at 40 h in data set [1] is above 200 µM.
In turn, `C[C@H]1[C@H](C)CC[C@]2(C(=O)NCc3cn(C[C@H](O)[C@H]4OC(=O)C(O)=C4O)nn3)[C@H](O)C[C@]3(C)C(=CC[C@@H]4[C@@]5(C)CC[C@H](O)C(C)(C)[C@@H]5CC[C@]43C)[C@H]12` registered a CC50 at 40 h in data set [1] of 41.1 µM.
`C[C@H]1[C@H](C)CC[C@]2(C(=O)NCc3cn(C[C@H](O)[C@H]4OC(=O)C(OCc5ccccc5)=C4OCc4ccccc4)nn3)CC[C@]3(C)C(=CC[C@@H]4[C@@]5(C)CC[C@H](O)C(C)(C)[C@@H]5CC[C@]43C)[C@H]12`: the “inhibition (INH)” value in the data set on Influenza A virus [2] came to 90.8%. Besides, in the data set with Influenza A virus [3], the EC50 was determined as 25.7 µM. Also, the CC50 at 40 h in data set [1] is above 200 µM.
`CC1(C)CC[C@]2(C(=O)NC[C@H](O)[C@H]3OC(=O)C(O)=C3O)CC[C@]3(C)C(=CC[C@@H]4[C@@]5(C)CC[C@H](O)C(C)(C)[C@@H]5CC[C@]43C)[C@@H]2C1` displayed a CC50 at 40 h in data set [1] of 41.9 µM.
For orientation: Kd means the free concentration of one partner at which half of the binding sites on the other are occupied at equilibrium, for simple one-to-one binding. In the case of `C=C(C)[C@@H]1CC[C@]2(C(=O)NCc3cn(C[C@H](O)[C@H]4OC(=O)C(O)=C4O)nn3)CC[C@]3(C)[C@H](CC[C@@H]4[C@@]5(C)CC[C@H](O)C(C)(C)[C@@H]5CC[C@]43C)[C@@H]12`, in the data set on Influenza A virus [2], the “inhibition (INH)” value stood at 93.1%. In addition, the EC50 in the data set with Influenza A virus [3] worked out at 41.3 µM. Further, in [1], the CC50 at 40 h is above 200 µM. In addition, the Kd in data set [4] came out at 8.04 µM.
In the case of `CC1(C)CC[C@]2(C(=O)NC[C@H](O)[C@H]3OC(=O)C(OCc4ccccc4)=C3OCc3ccccc3)[C@H](O)C[C@]3(C)C(=CC[C@@H]4[C@@]5(C)CC[C@H](O)C(C)(C)[C@@H]5CC[C@]43C)[C@@H]2C1`, the “inhibition (INH)” value in the data set on Influenza A virus [2] came out at 71.1%. Moreover, in the data set on Influenza A virus [3], the EC50 was found to be 30.3 µM. In data set [1], the CC50 at 40 h is above 200 µM.
For `C[C@H]1[C@H](C)CC[C@]2(C(=O)NC[C@H](O)[C@H]3OC(=O)C(OCc4ccccc4)=C3OCc3ccccc3)CC[C@]3(C)C(=CC[C@@H]4[C@@]5(C)CC[C@H](O)C(C)(C)[C@@H]5CC[C@]43C)[C@H]12` the same measures were 88.1%, 26.4 µM and above 200 µM.
For `CC(C)[C@@H]1CC[C@]2(C(=O)NC[C@H](O)[C@H]3OC(=O)C(O)=C3O)CC[C@]3(C)[C@H](CC[C@@H]4[C@@]5(C)CC[C@H](O)C(C)(C)[C@@H]5CC[C@]43C)[C@@H]12`, in that order: 84.4%, 35.6 µM and above 200 µM.
For `CCOC(=O)C1=C[C@@H](OC(CC)CC)[C@H](NC(C)=O)[C@@H](N)C1.O=P(O)(O)O` [OSELTAMIVIR PHOSPHATE] the same measures were 86.5%, 12.5 µM and above 200 µM.
Regarding `CC1(C)CC[C@]2(C(=O)NC[C@H](O)[C@H]3OC(=O)C(O)=C3O)[C@H](O)C[C@]3(C)C(=CC[C@@H]4[C@@]5(C)CC[C@H](O)C(C)(C)[C@@H]5CC[C@]43C)[C@@H]2C1`, in [1], the midpoint of cytotoxicity, the CC50 at 40 h, lay at 29.7 µM.
As for `CC1(C)CC[C@]2(C(=O)NC[C@H](O)[C@H]3OC(=O)C(OCc4ccccc4)=C3OCc3ccccc3)CC[C@]3(C)C(=CC[C@@H]4[C@@]5(C)CC[C@H](O)C(C)(C)[C@@H]5CC[C@]43C)[C@@H]2C1`, the “inhibition (INH)” value in the data set on Influenza A virus [2] is recorded as 81.9%. In addition, the EC50 in the data set on Influenza A virus [3] was 25.3 µM. The CC50 at 40 h in [1] was above 200 µM.
`C=C(C)[C@@H]1CC[C@]2(C(=O)NCc3cn(C[C@H](O)[C@H]4OC(=O)C(OCc5ccccc5)=C4OCc4ccccc4)nn3)CC[C@]3(C)[C@H](CC[C@@H]4[C@@]5(C)CC[C@H](O)C(C)(C)[C@@H]5CC[C@]43C)[C@@H]12`: the “inhibition (INH)” value in the data set with Influenza A virus [2] is 89.6%. In addition, the EC50 with Influenza A virus [3] is 8.7 µM. Further, the CC50 at 40 h in data set [1] is above 200 µM. Also, the outcome in the data set with Influenza A virus [5], in the data set on Influenza A virus [6], with Influenza A virus [7] and with Influenza A virus [8] was Active. Besides, the inhibition result with Red blood cell is “Dose-dependent effect”. Further, the Kd in data set [4] was 3.76 µM. Besides, the Activity is given as 75% with Influenza A virus [9] and 87% with Influenza A virus [10].
Turning to `CC1(C)CC[C@]2(C(=O)NCc3cn(C[C@H](O)[C@H]4OC(=O)C(OCc5ccccc5)=C4OCc4ccccc4)nn3)[C@H](O)C[C@]3(C)C(=CC[C@@H]4[C@@]5(C)CC[C@H](O)C(C)(C)[C@@H]5CC[C@]43C)[C@@H]2C1`, the “inhibition (INH)” value in the data set on Influenza A virus [2] is recorded as 87%. Also, the EC50 in the data set with Influenza A virus [3] amounted to 56.6 µM. Moreover, the CC50 at 40 h in data set [1] is above 200 µM.
As to `CC1(C)CC[C@]2(C(=O)NCc3cn(C[C@H](O)[C@H]4OC(=O)C(O)=C4O)nn3)[C@H](O)C[C@]3(C)C(=CC[C@@H]4[C@@]5(C)CC[C@H](O)C(C)(C)[C@@H]5CC[C@]43C)[C@@H]2C1`, the CC50 at 40 h in [1] is 59.3 µM.
